IDE cell inh = human IDE inhibitors in live cells, primary screen, fluorescence polarization, HEK cells, FAbetaB substrate. 0.41% of 320,000 active. FAbetaB cleavage. inhibition, % at 5.59 µM. AID 434962, 2010;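 active = percent inhibition above the average of all tested compounds plus 3 SD, set per screening campaign, cut at about 16% in these data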;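 also: IDE supplied by intact live HEK cells; FP after avidin binding of uncleaved biotin substrate so inhibition keeps polarization high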
ASAP1 GAP inh = inhibitors of human ASAP1 ArfGAP activity, primary screen, biochemical, fluorescence polarization; Arf-GAP with SH3 domain, ANK repeat and PH domain-containing protein 1 (Homo sapiens), …; 0.19% of 360,000 active; ASAP1-stimulated ARF1 GTP hydrolysis, GDP FP detection; inhibition, % at 16.5 µM; in the data active = inhibition above about 25%
Target sequence (Q9ULH1 325-724 limits assumed): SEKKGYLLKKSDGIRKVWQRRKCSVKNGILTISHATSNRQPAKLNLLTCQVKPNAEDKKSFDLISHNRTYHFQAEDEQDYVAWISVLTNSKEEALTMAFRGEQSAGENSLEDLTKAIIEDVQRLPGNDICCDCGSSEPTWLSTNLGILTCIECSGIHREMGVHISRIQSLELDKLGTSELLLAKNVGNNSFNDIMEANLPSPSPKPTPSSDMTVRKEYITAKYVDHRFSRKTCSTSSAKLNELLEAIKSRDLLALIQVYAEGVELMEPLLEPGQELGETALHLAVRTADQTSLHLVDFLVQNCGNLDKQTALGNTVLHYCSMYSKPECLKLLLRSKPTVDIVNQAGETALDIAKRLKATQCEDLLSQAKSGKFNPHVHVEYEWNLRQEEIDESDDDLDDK
ARFGAP1 inh = inhibitors of rat ARFGAP1 GAP activity, primary screen, biochemical, fluorescence polarization, GDP tracer | ADP-ribosylation factor GTPase-activating protein 1 (Rattus norvegicus), Q62848 | Arfgap1-stimulated ARF1 GTP hydrolysis, GDP FP detection | inhibition, % at 16.5 µM | 0.26% of 360,000 active | AID 651572, 2012;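 active = inhibition above a per-plate limit, mean inhibition of low control wells plus 3 SD, cut at about 25% in these data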
Target sequence (Q62848 1-136 limits assumed): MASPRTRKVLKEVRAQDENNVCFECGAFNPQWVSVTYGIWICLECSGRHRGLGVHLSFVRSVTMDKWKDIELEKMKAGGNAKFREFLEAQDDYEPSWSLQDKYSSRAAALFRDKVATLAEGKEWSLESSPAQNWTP
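material = rat Arfgap1 catalytic domain, aa 1-136 | also added = human ARF1(Δ1-17)-GTP substrate | compound dosing = one concentration, 16.5 µM, DMSO 1.26% | times = GTP hydrolysis reaction 2 h at 25 °C | measured by = FP, GDP Alexa 633 tracer displaced from anti-GDP antibody, 620/688 nm | evaluation = percent inhibition of Arfgap1-stimulated GTP hydrolysis | replication = single well per compound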
PREPL inh = PREPL enzyme inhibitors, primary screen, biochemical, fluorescence polarization; Prolyl endopeptidase-like (Homo sapiens), Q4J6C6; recombinant PREPL, fluorescence polarization activity-based probe; inhibition, % at 5.96 µM; 0.68% of 320,000 active; AID 2751, 2010; in the data active = inhibition above about 43%
IDE act = human IDE activators in live cells, primary screen, fluorescence polarization, HEK cells, FAbeta-B substrate; Insulin-degrading enzyme (Homo sapiens), P14735; FAbeta-B cleavage; 0% vehicle, 100% cell-free pure enzyme wells; activation, % at 5.96 µM; 0.073% of 340,000 active;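 active = activation above the mean of all tested compounds plus 3 SD, set per screening campaign, cut at about 17% in these data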
IDE inh confirm = human IDE inhibitors in live cells, confirmation, fluorescence polarization, HEK cells, FAbetaB substrate; shares compounds with IDE cell inh; FAbetaB cleavage; inhibition, % at 5.59 µM; 51% of 1,200 active; AID 435028, 2010;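 active = mean inhibition across triplicate wells above the cutoff set by the earlier primary insulin-degrading enzyme screen, cut at about 16% in these data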
HEK cytotox = cytotoxicity in HEK cells, cytotoxicity control for IDE inhibitor project, cell-based, luminescence | inhibition, % at 5.59 µM | AID 449730, 2010 | 28% of 1,200 active | shares compounds with IDE cell inh | HEK293 cytotoxicity, ATP luminescence; in the data active = inhibition above about 22%
Hits are given with their value. Only some compounds are listed: those with a hit (about 1.2% of all), similar ones and a draw of the others.

What do the screens show for `CC(NC(=O)CNC(=O)C1CCCCC1)c1ccc(S(N)(=O)=O)cc1` (configuration not stated)?
IDE cell inh: inactive; ASAP1 GAP inh: inactive; ARFGAP1 inh: inactive; PREPL inh: inactive; IDE act: inactive

What do the screens show for `Cc1cc2nc(N3CCN(C(=O)c4ccco4)CC3)sc2cc1C`?
IDE cell inh: 22; ASAP1 GAP inh: inactive; ARFGAP1 inh: inactive; PREPL inh: inactive; IDE act: inactive; IDE inh confirm: inactive; HEK cytotox: 26

How did CCOC(=O)c1sc(Nc2ccccc2)nc1C do in these assays?
IDE cell inh: inactive; ASAP1 GAP inh: inactive; ARFGAP1 inh: inactive; PREPL inh: inactive; IDE act: inactive

What do the screens show for `Cc1cccc(NC(=O)CN(C)S(=O)(=O)c2ccc3c(c2)n(C)c(=O)c(=O)n3C)c1C`?
IDE cell inh: inactive; ASAP1 GAP inh: inactive; ARFGAP1 inh: inactive; PREPL inh: inactive; IDE act: inactive

How did Cn1c2c(c(=O)n(C)c1=O)C(c1ccc(Cl)cc1)C(C#N)=C(N)O2 (configuration not stated) do in these assays?
IDE cell inh: inactive; ASAP1 GAP inh: inactive; ARFGAP1 inh: inactive; PREPL inh: inactive; IDE act: inactive

How did C[C@H](O)[C@@H]1C(=O)N2CCc3c([nH]c4c(-c5ccccc5)cccc34)[C@@H]2C[C@@H]1N(C)CC1CCCCC1 do in these assays?
ASAP1 GAP inh: inactive; ARFGAP1 inh: inactive

How did CCOc1ccc(NC(=O)CCN2CCN(S(=O)(=O)c3cc(Cl)ccc3OC)CC2)cc1 do in these assays?
IDE cell inh: inactive; ASAP1 GAP inh: inactive; ARFGAP1 inh: inactive; PREPL inh: inactive; IDE act: inactive

How did COc1cccc(C(=O)N2CCN(C(=O)C3COc4ccccc4O3)CC2)c1 (configuration not stated) do in these assays?
IDE cell inh: inactive; ASAP1 GAP inh: inactive; ARFGAP1 inh: inactive; PREPL inh: inactive; IDE act: inactive

What do the screens show for `C[C@@H]1CN([C@@H](C)CO)C(=O)CCCn2nncc2CO[C@H]1CN(C)Cc1ccc(O)cc1`?
ASAP1 GAP inh: inactive; ARFGAP1 inh: inactive

Results for COc1ccc(OC)c2sc(N3CCc4ccccc4C3)nc12 ?
IDE cell inh: inactive; ASAP1 GAP inh: inactive; ARFGAP1 inh: inactive; PREPL inh: inactive; IDE act: inactive

How did O=C(O)Cc1sc(NC2CCCCC2)nc1-c1ccc(Cl)cc1 do in these assays?
IDE cell inh: 20; ASAP1 GAP inh: inactive; ARFGAP1 inh: inactive; PREPL inh: inactive; IDE act: inactive; IDE inh confirm: inactive; HEK cytotox: inactive

How did O=C(O)c1cccc(-c2ccc(/C=N/Nc3ccc([N+](=O)[O-])cc3)o2)c1 do in these assays?
IDE cell inh: 18; ASAP1 GAP inh: inactive; ARFGAP1 inh: inactive; PREPL inh: inactive; IDE act: inactive; IDE inh confirm: 22; HEK cytotox: inactive

How did Cc1oc(C)c2c(=O)ccc3c(c12)OC(N)=C(C#N)C3c1ccc(F)cc1 (configuration not stated) do in these assays?
IDE cell inh: 27; ASAP1 GAP inh: inactive; ARFGAP1 inh: inactive; PREPL inh: inactive; IDE act: inactive; IDE inh confirm: 68; HEK cytotox: inactive

Results for O=C(NC1CCCCC1)C1CCN(C(=O)c2ccc(-c3ccccc3)cc2)CC1 ?
IDE cell inh: 18; ASAP1 GAP inh: inactive; ARFGAP1 inh: inactive; PREPL inh: inactive; IDE act: inactive; IDE inh confirm: inactive; HEK cytotox: inactive

Results for Cc1csc2ncnc(NNC(=O)c3ccc(Cl)cc3)c12 ?
IDE cell inh: 17; ASAP1 GAP inh: inactive; ARFGAP1 inh: inactive; PREPL inh: inactive; IDE act: inactive; IDE inh confirm: inactive; HEK cytotox: 34

How did Nc1c(C(=O)c2ccccc2)sc2nsc(SCCN3CCOCC3)c12 do in these assays?
IDE cell inh: 29; ASAP1 GAP inh: inactive; ARFGAP1 inh: inactive; PREPL inh: inactive; IDE inh confirm: 61; HEK cytotox: 58

What do the screens show for `CCNC(=O)C1(C)CCN(C(=O)c2cc(F)ccc2C)C1` (configuration not stated)?
ASAP1 GAP inh: inactive; ARFGAP1 inh: inactive

How did COC(=O)c1sc(N)c(C(=O)OC)c1CSc1nnc(-c2ccccc2Cl)n1C do in these assays?
IDE cell inh: 16; ASAP1 GAP inh: inactive; ARFGAP1 inh: inactive; PREPL inh: inactive; IDE act: inactive; IDE inh confirm: inactive; HEK cytotox: inactive

How did CC(=O)C1=C(C)N(Cc2ccc(Cl)cc2)C(=S)NC1c1ccccc1 (configuration not stated) do in these assays?
ASAP1 GAP inh: inactive; ARFGAP1 inh: inactive

What do the screens show for `O=C(CCC(=O)c1ccc(-c2ccccc2)cc1)Nc1cccnc1`?
IDE cell inh: 17; ASAP1 GAP inh: inactive; ARFGAP1 inh: inactive; PREPL inh: inactive; IDE act: inactive; IDE inh confirm: inactive; HEK cytotox: inactive

What do the screens show for `Cc1ccccc1OCC(=O)Nc1ccc(N2CCN(S(C)(=O)=O)CC2)cc1`?
IDE cell inh: inactive; ASAP1 GAP inh: inactive; ARFGAP1 inh: inactive; PREPL inh: inactive; IDE act: inactive

How did CN(C)S(=O)(=O)c1cccc(-c2nn(-c3ccccc3)cc2/C=C(\C#N)c2nc3ccccc3[nH]2)c1 do in these assays?
IDE cell inh: inactive; ASAP1 GAP inh: inactive; ARFGAP1 inh: inactive; PREPL inh: inactive; IDE act: inactive

Results for CCOC(=O)/C(=C/C1=CC(=C/N(C)C)/C(=O)O1)C(C)=O ?
IDE cell inh: 16; ASAP1 GAP inh: inactive; ARFGAP1 inh: inactive; PREPL inh: inactive; IDE act: inactive; IDE inh confirm: 23; HEK cytotox: inactive

Results for O=C(Cc1ccccc1)Nn1c(O)c(/C=C2\C=Nc3ccccc32)sc1=S ?
IDE cell inh: 62; ASAP1 GAP inh: inactive; ARFGAP1 inh: inactive; PREPL inh: inactive; IDE act: inactive; IDE inh confirm: 43; HEK cytotox: inactive

Results for Cc1cccc(OCC(=O)Nc2ccc(N3CCN(S(C)(=O)=O)CC3)cc2)c1C ?
IDE cell inh: inactive; ASAP1 GAP inh: inactive; ARFGAP1 inh: inactive; PREPL inh: inactive; IDE act: inactive

How did Cc1ccc(OCc2cn3cccnc3n2)cc1 do in these assays?
IDE cell inh: inactive; ASAP1 GAP inh: inactive; ARFGAP1 inh: inactive; PREPL inh: inactive; IDE act: inactive

How did O=C1c2cccc3c(N4CCCCC4)ccc(c23)C(=O)N1c1ccccn1 do in these assays?
IDE cell inh: 75; ASAP1 GAP inh: inactive; ARFGAP1 inh: inactive; PREPL inh: inactive; IDE act: inactive; IDE inh confirm: 109; HEK cytotox: inactive

How did CC1CCN(c2c(NCc3ccc(C(=O)N4c5ccccc5CC4C)cc3)c(=O)c2=O)CC1 (configuration not stated) do in these assays?
IDE cell inh: 38; ASAP1 GAP inh: inactive; ARFGAP1 inh: inactive; PREPL inh: inactive; IDE act: inactive; IDE inh confirm: 32; HEK cytotox: inactive

Screens deposited in PubChem by The Scripps Research Institute Molecular Screening Center.
